Test results: ChEMBL document CHEMBL1811860, “Synthesis and inhibitory activity of sialic acid derivatives targeted at viral sialate-O-acetylesterases” (Eur J Med Chem, 2011)

Legend:
[1] = Inhibition of Bovine coronavirus 9-SOAE expressed in Sf9 cells assessed as inhibition of hydrolysis of pNPA at 0.5 mM
[2] = Inhibition of recombinant influenza C virus C/Cal/78 GFP-tagged 9-SOAE expressed in Sf9 cells assessed as inhibition of Neu5,9Ac2 hydrolysis at 1 mM by fluorimetric HPLC analysis
Outline: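 Baculovirus/Sf9-expressed EGFP fusion (10 mU) was preincubated with 1 mM sialoside in PBS pH 7.4 for 30 min at room temperature. Free O-acetylated sialic acid or bovine submandibular mucin (10 µg) was then added and incubated at 37 °C for 20–240 min. Mucin samples were hydrolysed in 2 M propionic acid (80 °C, 2 h). Sialic acids were analysed by reverse-phase HPLC with fluorimetric detection.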

[3] = Inhibition of recombinant influenza C virus C/Cal/78 GFP-tagged 9-SOAE expressed in Sf9 cells assessed as inhibition of hydrolysis of pNPA at 0.5 mM
Outline: (§1)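 EGFP-fused haemagglutinin-esterase was made in serum-free Sf9 cultures via recombinant baculovirus and recovered from supernatant by ultracentrifugation (1.5 h, 4 °C). It was preincubated with sialoside for 30 min at room temperature. pNPA (10 µl of 100 mM acetonitrile stock) was added in PBS pH 7.4 to 1 ml, and A400 was followed. Read-out was % inhibition of pNPA hydrolysis.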

[4] = Inhibition of Influenza C virus C/JJ/50 9-SOAE expressed in Sf9 cells assessed as inhibition of hydrolysis of pNPA at 1 mM
[5] = Inhibition of Bovine coronavirus 9-SOAE expressed in Sf9 cells assessed as inhibition of hydrolysis of pNPA at 2 mM
[6] = Inhibition of recombinant influenza C virus C/Cal/78 GFP-tagged 9-SOAE expressed in Sf9 cells assessed as inhibition of hydrolysis of pNPA at 1 mM; outline: as §1
[7] = Inhibition of recombinant influenza C virus C/Cal/78 GFP-tagged 9-SOAE expressed in Sf9 cells assessed as inhibition of hydrolysis of pNPA at 2 mM; outline: as §1
[8] = Inhibition of Bovine coronavirus […] assessed as inhibition of hydrolysis of pNPA at 1 mM; details: Sf9
[9] = Inhibition of recombinant influenza C virus C/Cal/78 GFP-tagged 9-SOAE expressed in Sf9 cells assessed as inhibition of hydrolysis of pNPA at 5 mM; outline: as §1
[10] = Inhibition of SDAV GFP-tagged 9-SOAE expressed in Sf9 cells assessed as inhibition of hydrolysis of pNPA at 0.1 mM; details: Rat sialodacryoadenitis coronavirus; outline: as §1
[11] = Inhibition of MHV S 4-SOAE expressed in Sf9 cells assessed as inhibition of hydrolysis of pNPA at 1 mM; details: Murine coronavirus
[12] = Inhibition of MHV S 4-SOAE expressed in Sf9 cells assessed as inhibition of hydrolysis of pNPA at 5 mM; details: Murine coronavirus
[13] = Inhibition of SDAV GFP-tagged 9-SOAE expressed in Sf9 cells assessed as inhibition of hydrolysis of pNPA at 0.5 mM; details: Rat sialodacryoadenitis coronavirus; outline: as §1
[14] = Inhibition of MHV S 4-SOAE expressed in Sf9 cells assessed as inhibition of hydrolysis of pNPA at 0.5 mM; details: Murine coronavirus
[15] = Inhibition of SDAV GFP-tagged 9-SOAE expressed in Sf9 cells assessed as inhibition of hydrolysis of pNPA at 1 mM; details: Rat sialodacryoadenitis coronavirus; outline: as §1
[16] = Inhibition of MHV S 4-SOAE expressed in Sf9 cells assessed as inhibition of hydrolysis of pNPA at 0.1 mM; details: Murine coronavirus
[17] = Inhibition of SDAV GFP-tagged 9-SOAE expressed in Sf9 cells assessed as inhibition of hydrolysis of pNPA at 5 mM; details: Rat sialodacryoadenitis coronavirus; outline: as §1
[18] = Inhibition of influenza C virus 9-SOAE assessed as inhibition of hydrolysis of pNPA
Outline: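 Esterase came from whole virions purified by ultracentrifugation through a 20% sucrose cushion (1.5 h, 4 °C) and resuspended in PBS pH 7.4. Enzyme was preincubated with sialoside for 30 min at room temperature. pNPA (10 µl of 100 mM acetonitrile stock) was then added in PBS pH 7.4 to 1 ml, and A400 was monitored. Read-out was % inhibition of pNPA hydrolysis.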

## C=CCO[C@]1(C(=O)O)C[C@H](O)[C@@H](NC(C)=O)[C@H]([C@H](O)[C@H](O)COC)O1
[1]
  inhibition: 2.86%
[2]
  inhibition: 10%
[3]
  inhibition: 22.9%
[4]
  inhibition: 8.63%
[5]
  inhibition: < 0%
[6]
  inhibition: 22.4%
[7]
  inhibition: 33%
[8]
  inhibition: 9%
[9]
  inhibition: 85.8%

## C=CCO[C@]1(C(=O)O)C[C@H](OC)[C@@H](NC(C)=O)[C@H]([C@H](O)[C@H](O)CO)O1
[10]
  inhibition: 2.13%
[11]
  inhibition: 8.31%
[12]
  inhibition: 7.73%
[13]
  inhibition: 2.56%
[14]
  inhibition: 0%
[15]
  inhibition: 0.51%
[16]
  inhibition: 4%
[17]
  inhibition: 8.73%

## ((2S,4S,5R,6R)-5-acetamido-6-((1R,2R)-3-acetamido-1,2-dihydroxypropyl)-2-carboxy-4-hydroxytetrahydro-2H-pyran-2-ylthio)(methyl)mercury
[18]
  Ki: 4.2 mM
